Results from publication PMC12679602 (RSC Advances, 2025).
Several values for one entry are separate records, joined by “and”; a condition that tells them apart may be missing. Equal values may be shown once.

Experiments:
[1] = tested on: Escherichia coli TISTR117; assay: Disc diffusion, E. coli; assay type: cell-based; conditions: for Inhibition zone ± SD, E. coli: 1 mg per disc, 6 mm disc, 37 °C, 18–24 h
Method in brief: (§1)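 Test compounds were dissolved in DMSO, and 1 mg was loaded onto sterile 6 mm paper discs. Nutrient agar plates were inoculated with bacterial suspension adjusted to 0.5 McFarland. Each plate held four zones: DMSO negative control, ciprofloxacin positive control (5 µg per disc), the free bile acid and its salts. Plates were incubated at 37 °C for 18–24 h. Inhibition zones were read in mm, in triplicate.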

[2] = tested on: Staphylococcus aureus TISTR746; assay: Disc diffusion, S. aureus; assay type: cell-based; conditions: for Inhibition zone ± SD, S. aureus: 1 mg per disc, 6 mm disc, 37 °C, 18–24 h
Method in brief: as §1

S. typhi = assay: Disc diffusion, S. typhi; assay type: cell-based, Salmonella enterica serovar Typhimurium TISTR1470; conditions: for Inhibition zone ± SD, S. typhi: 1 mg per disc, 6 mm disc, 37 °C, 18–24 h
Method in brief: as §1

Bacillus cereus TISTR035 = assay: Disc diffusion, B. cereus; assay type: cell-based; conditions: for Inhibition zone ± SD, B. cereus: 1 mg per disc, 6 mm disc, 37 °C, 18–24 h
Method in brief: as §1

[3] = tested on: Pseudomonas aeruginosa TISTR357; assay: Disc diffusion, P. aeruginosa; assay type: cell-based; conditions: for Inhibition zone ± SD, P. aeruginosa: 1 mg per disc, 6 mm disc, 37 °C, 18–24 h
Method in brief: as §1

[4] = tested on: B. cereus, S. aureus, S. epidermidis, E. faecalis, and E. coli; assay: Disc diffusion, range over strains as summarised in text; assay type: cell-based; conditions: for inhibition zones, range over strains: B. cereus, S. aureus, S. epidermidis, E. faecalis, E. coli, 1 mg per disc
Method in brief: as §1

S. flexneri ATCC 9199 = assay: Disc diffusion, S. flexneri; assay type: cell-based, Shigella flexneri; conditions: for Inhibition zone ± SD, S. flexneri: 1 mg per disc, 6 mm disc, 37 °C, 18–24 h
Method in brief: as §1

[5] = tested on: Staphylococcus epidermidis TISTR2172; assay: Disc diffusion, S. epidermidis; assay type: cell-based; conditions: for Inhibition zone ± SD, S. epidermidis: 1 mg per disc, 6 mm disc, 37 °C, 18–24 h
Method in brief: as §1

[6] = tested on: Candida albicans TISTR5554; assay: Disc diffusion, C. albicans; assay type: cell-based; conditions: for Inhibition zone ± SD, C. albicans: 1 mg per disc, 6 mm disc, 37 °C, 18–24 h
Method in brief: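 Disc diffusion against the yeast. Test compound was in DMSO at 1 mg per 6 mm sterile paper disc, on nutrient agar inoculated with suspension standardized to 0.5 McFarland. Each plate carried a DMSO negative control, amphotericin B positive control (10 µg per disc), the free bile acid and its salts. Incubation was 37 °C for 18–24 h. Zone of inhibition was measured in mm, in triplicate.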

[7] = tested on: Enterococcus faecalis TISTR927; assay: Disc diffusion, E. faecalis; assay type: cell-based; conditions: for Inhibition zone ± SD, E. faecalis: 1 mg per disc, 6 mm disc, 37 °C, 18–24 h
Method in brief: as §1

in vitro = conditions: human
[8] = Escherichia coli, TISTR117, read-out: Inhibition zone ± SD, E. coli
[9] = Staphylococcus aureus, TISTR746, read-out: Inhibition zone ± SD, S. aureus
[10] = Bacillus cereus, TISTR035, read-out: Inhibition zone ± SD, B. cereus
[11] = Staphylococcus epidermidis, TISTR2172, read-out: Inhibition zone ± SD, S. epidermidis
[12] = Enterococcus faecalis, TISTR927, read-out: Inhibition zone ± SD, E. faecalis

Compound	Inhibition zone ± SD, E. coli [1]	Inhibition zone ± SD, S. aureus [2]	Inhibition zone ± SD, S. typhi (S. typhi)	Inhibition zone ± SD, B. cereus (Bacillus cereus TISTR035)	Inhibition zone ± SD, P. aeruginosa [3]	Inhibition zone ± SD, S. flexneri (S. flexneri ATCC 9199)	Inhibition zone ± SD, S. epidermidis [5]	Inhibition zone ± SD, C. albicans [6]	Inhibition zone ± SD, E. faecalis [7]	other results
C[C@H](CCC(=O)[O-])[C@H]1CC[C@H]2[C@@H]3CC[C@@H]4C[C@H](O)CC[C@]4(C)[C@H]3C[C@H](O)[C@]12C.C[N+](C)(C)CCO [[DCA][Z] (8)]	13.0 ± 1.9 mm	15.4 ± 2.0 mm	Inactive	18.1 ± 1.7 mm	Inactive	Inactive	19.1 mm and 19.1 ± 0.2 mm	Inactive	15.0 mm and 15.0 ± 1.3 mm	inhibition zones, range over strains [4]: 13.0–19.1 mm; improvement in antibacterial activity compared to its bile acid DCA (5) ([4]; S. epidermidis and E. faecalis inhibition zones): 41.4–41.5%
CCO [Ethanol, ethanol, reference compound]	–	–	–	–	–	–	–	–	–	CC50 (A549-hACE2 cells): >70% v/v
C[C@H](CCC(=O)[O-])[C@H]1CC[C@H]2[C@@H]3[C@H](O)C[C@@H]4C[C@H](O)CC[C@]4(C)[C@H]3CC[C@]12C.C[N+](C)(C)CCO [[CDCA][Z] (16)]	10.4 mm and 10.4 ± 1.2 mm	13.8 mm and 13.8 ± 1.3 mm	Inactive	16.4 mm and 16.4 ± 0.7 mm	Inactive	Inactive	17.1 mm and 17.1 ± 0.5 mm	Inactive	12.2 mm and 12.2 ± 2.6 mm	–
O=C(O)c1cn(C2CC2)c2cc(N3CCNCC3)c(F)cc2c1=O [ciprofloxacin, reference compound]	–	–	–	–	–	–	–	–	–	zone of inhibition at 5 µg/disc [1, 8]: 38.5 ± 2.1 mm; zone of inhibition at 5 µg/disc [2, 9]: 31 ± 1.5 mm; zone of inhibition at 5 µg/disc (S. typhi; Salmonella enterica, TYPHI, read-out: Inhibition zone ± SD, S. typhi): 39.3 ± 2.6 mm; zone of inhibition at 5 µg/disc (Bacillus cereus TISTR035; [10]): 33.2 ± 1.6 mm; zone of inhibition at 5 µg/disc ([3]; Pseudomonas aeruginosa, TISTR357, read-out: Inhibition zone ± SD, P. aeruginosa): 31.2 ± 1.1 mm; zone of inhibition at 5 µg/disc (S. flexneri ATCC 9199; Shigella flexneri, ATCC9199, read-out: Inhibition zone ± SD, S. flexneri): 42.1 ± 0.7 mm; zone of inhibition at 5 µg/disc [5, 11]: 36.4 ± 0.4 mm; zone of inhibition at 5 µg/disc [7, 12]: 24.1 ± 1 mm
C[C@H](CCC(=O)O)[C@H]1CC[C@H]2[C@@H]3[C@@H](O)C[C@@H]4C[C@H](O)CC[C@]4(C)[C@H]3CC[C@]12C [UDCA (9), ursodeoxycholic acid]	7.4 ± 0.4 mm	7.8 ± 0.8 mm	Inactive	8.7 ± 0.3 mm	Inactive	Inactive	9.6 ± 0.4 mm	Inactive	–	–
C[C@H](CCC(=O)O)[C@H]1CC[C@H]2[C@@H]3CC[C@@H]4C[C@H](O)CC[C@]4(C)[C@H]3CC[C@]12C [LCA (1), lithocholic acid]	–	–	Inactive	–	Inactive	Inactive	–	Inactive	–	CC50 (in vitro): > 50 µg/mL; cytotoxicity (A549-hACE2 cells): did not show cytotoxicity
C[C@@H]1[C@H](O)[C@@H](C)/C=C/C=C/C=C/C=C/C=C/C=C/C=C/[C@H](O[C@@H]2O[C@H](C)[C@@H](O)[C@H](N)[C@@H]2O)C[C@@H]2O[C@](O)(C[C@@H](O)C[C@@H](O)[C@H](O)CC[C@@H](O)C[C@@H](O)CC(=O)O[C@H]1C)C[C@H](O)[C@H]2C(=O)O [amphotericin B, reference compound]	–	–	–	–	–	–	–	–	–	zone of inhibition at 10 µg/disc ([6]; Candida albicans, TISTR5554, read-out: Inhibition zone ± SD, C. albicans): 21.8 ± 1.3 mm
CC(CCC(=O)[O-])C1CCC2C3C(O)CC4CC(O)CCC4(C)C3CCC12C.C[N+](C)(C)CCO (stereo not shown) [[UDCA][Z] (12)]	10.1 ± 1.1 mm	10.3 ± 1.7 mm	Inactive	12.5 ± 0.5 mm	Inactive	Inactive	13.0 ± 0.5 mm	Inactive	–	–
C[C@H](CCC(=O)O)[C@H]1CC[C@H]2[C@@H]3[C@H](O)C[C@@H]4C[C@H](O)CC[C@]4(C)[C@H]3CC[C@]12C [CDCA (13), chenodeoxycholic acid]	7.6 ± 0.6 mm	9.4 ± 0.8 mm	Inactive	13.5 ± 0.4 mm	Inactive	Inactive	11.8 ± 0.4 mm	Inactive	8.4 ± 1.1 mm	zone of inhibition at 1000 µg/disc [1, 8]: 7.6 mm; zone of inhibition at 1000 µg/disc [2, 9]: 9.4 mm; zone of inhibition at 1000 µg/disc (Bacillus cereus TISTR035; [10]): 13.5 mm; zone of inhibition at 1000 µg/disc [5, 11]: 11.8 mm; zone of inhibition at 1000 µg/disc [7, 12]: 8.4 mm
C[C@H](CCC(=O)O)[C@H]1CC[C@H]2[C@@H]3CC[C@@H]4C[C@H](O)CC[C@]4(C)[C@H]3C[C@H](O)[C@]12C [DCA (5), deoxycholic acid]	10.9 ± 1.6 mm	11.7 ± 1.6 mm	Inactive	14.4 ± 1.5 mm	Inactive	Inactive	13.5 ± 0.7 mm	Inactive	10.6 ± 0.4 mm	inhibition zones, range over strains [4]: 10.6–14.4 mm; zone of inhibition at 1000 µg/disc [5, 11]: 13.5 mm; zone of inhibition at 1000 µg/disc [7, 12]: 10.6 mm
C[C@H](CCC(=O)[O-])[C@H]1CC[C@H]2[C@@H]3CC[C@@H]4C[C@H](O)CC[C@]4(C)[C@H]3CC[C@]12C.C[N+](C)(C)CCO [[LCA][Z] (4)]	–	–	Inactive	7.8 mm and 7.8 ± 1.2 mm	Inactive	Inactive	–	Inactive	–	CC50 (A549-hACE2 cells): >50 µg/mL; cytotoxicity (A549-hACE2 cells): did not exhibit cytotoxicity
